Source: ChEMBL document CHEMBL2029329, “Synthesis and biological evaluation of 1,4-diaryl-2-azetidinones as specific anticancer agents: activation of adenosine monophosphate activated protein kinase and induction of apoptosis” (J Med Chem, 2012)
Blank lines part the entries; values can stand above or below the compound they belong to. Calls of active or inactive are those of the source. The rule behind the calls is not given here.

What was measured:
[1] = biological target: T1, AMP-activated protein kinase, AMPK (Homo sapiens) (UniProt P54646+O43741+P54619+Q9UGJ0+Q9Y478+Q13131+Q9UGI9); experiment: Induction of AMPK phosphorylation at Thr172 residue in human SW48 cells at 30 nM after 16 hrs by Western blot analysis; assay type: cell-based
Outline: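 SW48 cells were exposed to 30 nM compound for 16 h, with 0.1% DMSO as vehicle. Total RIPA lysates (with protease and phosphatase inhibitors) were blotted for pT172-AMPK and total AMPK.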

[2] = system: HeLa; experiment: Antiproliferative activity in human HeLa cells assessed as cell viability at 10 uM after 48 hrs by MTT assay; assay type: functional, cell-based
Outline: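 HeLa cells were kept in DMEM with 10% FBS at 37 °C, 5% CO2. They were seeded, left 24 h, then given 10 μM compound for 48 h. MTT was added for 2 h at 37 °C, formazan solubilized, absorbance read at 570 nm, and viability compared with control cells.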

[3] = Cell cycle arrest in human HuTu 80 cells assessed as accumulation at sub-G1 phase at 30 nM after 48 hrs by propidium iodide-based flow cytometry (reference value: 3.3 %); conditions: HuTu80
[4] = biological target: T1, AMP-activated protein kinase, AMPK (Homo sapiens); experiment: Induction of AMPK-mediated raptor phosphorylation at ser792 residue in human […] cells at 30 nM after 24 hrs by Western blot analysis; assay type: cell-based
Outline: (§1)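 HuTu-80 cells were exposed to 30 nM compound for 24 h, with 0.1% DMSO as vehicle. pT172-AMPK and pS792-Raptor were blotted from total RIPA extracts with vinculin for loading. pS15-p53 and total p53 were blotted from nuclear extracts with fibrillarin as nuclear control.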

[5] = biological target: T1, AMP-activated protein kinase, AMPK (Homo sapiens); experiment: Induction of AMPK phosphorylation at Thr172 residue in human […] cells at 30 nM after 24 hrs by Western blot analysis; assay type: cell-based; outline: as §1
[6] = Cell cycle arrest in human HuTu 80 cells assessed as accumulation at G2/M phase at 30 nM after 48 to 72 hrs by propidium iodide-based flow cytometry; assay type: functional; conditions: HuTu80
Outline: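 HuTu-80 cells were exposed to 30 nM compound for 48 and 72 h, with 0.1% DMSO as vehicle. Cells were trypsinized, washed in PBS, fixed in 75% ethanol at 4 °C and stained with propidium iodide. DNA content was measured by flow cytometry.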

[7] = biological target: T1, AMP-activated protein kinase, AMPK (Homo sapiens); experiment: Induction of AMPK-mediated p53 pser15 accumulation in human […] cells at 30 nM after 24 hrs by Western blot analysis; assay type: cell-based; outline: as §1
[8] = system: HuTu80; experiment: Induction of apoptosis in human HuTu 80 cells assessed as PARP cleavage at 30 nM after 24 hrs by Western blot analysis
[9] = Cell cycle arrest in human HuTu 80 cells assessed as […] at sub-G1 phase at 30 nM by propidium iodide-based flow cytometry; assay type: functional; conditions: HuTu80, TDE = time-dependent effect
[10] = biological target: T1, AMP-activated protein kinase, AMPK (Homo sapiens); experiment: Induction of AMPK-mediated p53 phosphorylation at ser15 residue in human […] cells at 30 nM after 24 hrs by Western blot analysis; assay type: cell-based; outline: as §1
[11] = system: HuTu 18; experiment: Effect on AKT phosphorylation at ser473 in human […] cells at 30 nM after 24 hrs by Western blot analysis; assay type: cell-based
Outline: (§2)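 HuTu-80 cells were exposed to 30 nM compound for 24 h, with 0.1% DMSO as vehicle. They were then mock treated or stimulated with 10 μg/mL insulin for 10 min. Total RIPA extracts were probed by Western blot for pS473-Akt and total Akt, with vinculin as loading control.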

[12] = system: HuTu 18; experiment: Effect on AKT phosphorylation at ser473 in insulin-stimulated human […] cells at 30 nM after 24 hrs by Western blot analysis; assay type: cell-based; outline: as §2
[13] = Cell cycle arrest in human HuTu 80 cells assessed as […] at sub-G1 phase at 30 nM after 72 hrs by propidium iodide-based flow cytometry (reference value: 4.3 %); assay type: functional; parameters: scale not given: the % may be the effect or the level left; conditions: HuTu80
[14] = system: HuTu80; experiment: Induction of apoptosis in human HuTu 80 cells assessed as caspase-3 cleavage at 30 nM after 24 hrs by Western blot analysis
[15] = system: SW48; experiment: Antiproliferative activity in human SW48 cells assessed as cell viability after 72 hrs by MTT assay; assay type: functional, cell-based
Outline: (§3)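 Each line was grown in its own medium: DMEM for HuTu-80, EMEM/NEAA for MCF-7, EMEM/F12 for SKNBE, DMEM/F12 with 5% FBS for T84, Leibovitz's for the SW lines. Cells were seeded, left 24 h, then exposed to graded concentrations for 72 h. MTT was given 2 h, absorbance read at 570 nm. IC50 is 50% absorbance inhibition versus control, from dose-response curves; mean ± SD of ≥3 independent experiments, each in triplicate.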

[16] = system: T84; experiment: Antiproliferative activity in human T84 cells assessed as cell viability after 72 hrs by MTT assay; assay type: functional, cell-based; outline: as §3
[17] = system: SW480; experiment: Antiproliferative activity in human SW480 cells assessed as cell viability after 72 hrs by MTT assay; assay type: functional, cell-based; outline: as §3
[18] = system: SW-620; experiment: Antiproliferative activity in human SW620 cells assessed as cell viability after 72 hrs by MTT assay; assay type: functional, cell-based; outline: as §3
[19] = biological target: Tubulin (Sus scrofa, UniProt P02554+P02550); experiment: Inhibition of porcine brain tubulin polymerization after 30 mins by spectrophotometry
Outline: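 Porcine brain tubulin at 2.5 mg/mL was used in 80 mM PIPES pH 6.9, 1 mM MgCl2, 2 mM EGTA, 10% glycerol, with 1 mM GTP and graded compound (0.2% DMSO vehicle). Turbidity was followed at 340 nm, 37 °C.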

[20] = Antiproliferative activity in human SK-N-BE cells assessed as cell viability after 72 hrs by MTT assay; assay type: functional, cell-based; outline: as §3
[21] = system: MCF7; experiment: Antiproliferative activity in human MCF7 cells assessed as cell viability after 72 hrs by MTT assay; assay type: functional, cell-based; outline: as §3
[22] = Antiproliferative activity in human HuTu 80 cells assessed as cell viability after 72 hrs by MTT assay; assay type: functional, cell-based, HuTu80; outline: as §3
[23] = Antiproliferative activity in human renal cancer cells; assay type: functional, cell-based; conditions: Cancer cell lines
[24] = Antiproliferative activity in human FHs74 cells assessed as cell viability at 10 uM after 72 hrs by MTT assay; assay type: cell-based
Outline: (§4)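 Normal cells (CCD841CoN in EMEM/NEAA with 10% FBS; FHs74 in DMEM with 10% FBS, EGF 30 ng/mL, insulin 10 μg/mL) were seeded and grown for 24 h at 37 °C, 5% CO2, then given compound at 10 μM. Viability was read by MTT: 2 h at 37 °C, formazan solubilized, absorbance at 570 nm.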

[25] = Antiproliferative activity in human CCD-841-CoN cells assessed as cell viability at 10 uM after 72 hrs by MTT assay; assay type: cell-based; outline: as §4

Activity [1]: Active
Activity [4]: Active
Activity [5]: Active
Activity [7]: Active
Activity [10]: Active
SMILES: COc1ccc([C@H]2[C@H](O)C(=O)N2c2cc(OC)cc(OC)c2)cc1 (racemic) [listing 1 of 2 here]
Activity [2]: Active
Activity [3]: 28.5%
Activity [6]: Active
Activity [8]: Active
Activity [9]: tde
Activity [11]: inactive
Activity [12]: inactive
Activity [13]: 35%
Activity [14]: Active

IC50 ([15]; sw48): 11.1 nM
IC50 ([17]; sw480): 16.7 nM
IC50 ([18]; sw-620): 8.58 nM
IC50 [19]: 1300 nM
IC50 ([21]; mcf7): 4.01 nM
SMILES: COc1ccc([C@H]2[C@H](O)C(=O)N2c2cc(OC)cc(OC)c2)cc1 (stereo in doubt; (+))
IC50 ([16]; t84): 6.77 nM
IC50 ([20]; sk-n-be): 1.12 nM
IC50 ([22]; hutu80): 8.02 nM

SMILES: COc1ccc([C@@H]2[C@H](O)C(=O)N2c2cc(OC)c(OC)c(OC)c2)cc1[N+](=O)[O-]
IC50 [23]: 29.2 nM
IC50 ([22]; Homo sapiens, HuTu80, 72 h): 529 nM

SMILES: COc1ccc([C@@H]2[C@H](O)C(=O)N2c2cc(OC)c(OC)c(OC)c2)cc1O (racemic)
Activity [2]: Active
IC50 ([22]; Homo sapiens, HuTu80, 72 h): 28.8 nM

IC50 ([15]; sw48): 9.81 nM
IC50 ([17]; sw480): 12.5 nM
IC50 ([18]; sw-620): 3.37 nM
IC50 [19]: 1610 nM
IC50 ([21]; mcf7): 4.47 nM
SMILES: COc1ccc([C@H]2[C@H](O)C(=O)N2c2cc(OC)c(OC)c(OC)c2)cc1O (stereo in doubt; (+))
IC50 ([16]; t84): 20.3 nM
Activity [24]: Non-toxic
Activity [25]: Non-toxic
IC50 ([20]; sk-n-be): 1.32 nM
IC50 ([22]; hutu80): 3.05 nM

SMILES: COc1ccc([C@H]2[C@H](O)C(=O)N2c2cc(OC)c(OC)c(OC)c2)cc1O (stereo in doubt; (-))
IC50 ([22]; hutu80): 590 nM

SMILES: COc1ccc(/C=C\c2cc(OC)c(OC)c(OC)c2)cc1O [COMBRETASTATIN A4]
IC50 ([15]; Homo sapiens, SW48, 72 h): 3.32 nM
Activity [2]: Active
IC50 ([16]; Homo sapiens, T84, 72 h): 23.4 nM
Activity [3]: 24.6%
IC50 ([17]; Homo sapiens, SW480, 72 h): 3.63 nM
Activity [7]: Active
Activity [8]: Active
IC50 ([18]; Homo sapiens, SW-620, 72 h): 1.52 nM
IC50 ([20]; Homo sapiens, SK-N-BE, 72 h): 0.58 nM
IC50 ([21]; Homo sapiens, MCF7, 72 h): 1.11 nM
Activity [13]: 34%
IC50 ([22]; Homo sapiens, HuTu80, 72 h): 1.37 nM
Activity [14]: Active

IC50 ([15]; Homo sapiens, SW48, 72 h): 15.2 nM
IC50 ([17]; Homo sapiens, SW480, 72 h): 22.1 nM
IC50 ([18]; sw-620): 13.6 nM
IC50 [19]: 3800 nM
IC50 ([21]; Homo sapiens, MCF7, 72 h): 6.14 nM
SMILES: COc1ccc([C@H]2[C@H](O)C(=O)N2c2cc(OC)c(OC)c(OC)c2)cc1O (racemic) [listing 1 of 2 here]
IC50 ([16]; t84): 45.4 nM
IC50 ([20]; sk-n-be): 4.2 nM
IC50 ([22]; hutu80): 13.4 nM

SMILES: COc1ccc([C@H]2[C@H](O)C(=O)N2c2cc(OC)cc(OC)c2)cc1 (stereo in doubt; (-))
IC50 ([22]; hutu80): 83.5 nM

IC50 ([15]; Homo sapiens, SW48, 72 h): 12.1 nM
IC50 ([17]; Homo sapiens, SW480, 72 h): 24.2 nM
IC50 ([18]; Homo sapiens, SW-620, 72 h): 6.6 nM
IC50 [19]: 3600 nM
IC50 ([21]; Homo sapiens, MCF7, 72 h): 5.19 nM
SMILES: COc1ccc([C@H]2[C@H](O)C(=O)N2c2cc(OC)cc(OC)c2)cc1 (racemic) [listing 2 of 2 here]
IC50 ([16]; Homo sapiens, T84, 72 h): 5.73 nM
Activity [24]: Non-toxic
Activity [25]: Non-toxic
IC50 ([20]; sk-n-be): 2.25 nM
IC50 ([22]; hutu80): 9.05 nM

SMILES: COc1ccc(N2C(=O)[C@@H](O)[C@@H]2c2cc(OC)c(OC)c(OC)c2)cc1O (racemic)
Activity [2]: Active
IC50 ([22]; Homo sapiens, HuTu80, 72 h): 406 nM

Activity [1]: Active
Activity [4]: Active
Activity [5]: Active
Activity [7]: Active
Activity [10]: Active
SMILES: COc1ccc([C@H]2[C@H](O)C(=O)N2c2cc(OC)c(OC)c(OC)c2)cc1O (racemic) [listing 2 of 2 here]
Activity [2]: Active
Activity [3]: 22.9%
Activity [6]: Active
Activity [8]: Active
Activity [9]: tde
Activity [11]: inactive
Activity [12]: inactive
Activity [13]: 32.7%
Activity [14]: Active

SMILES: COc1ccc([C@@H]2[C@H](O)C(=O)N2c2cc(OC)cc(OC)c2)cc1 (racemic)
Activity [2]: Active
IC50 ([22]; Homo sapiens, HuTu80, 72 h): 125 nM

SMILES: COc1ccc([C@@H]2[C@H](O)C(=O)N2c2cc(OC)c(OC)c(OC)c2)cc1N
IC50 ([22]; Homo sapiens, HuTu80, 72 h): 101 nM

SMILES: COc1ccc(N2C(=O)[C@@H](O)[C@H]2c2cc(OC)c(OC)c(OC)c2)cc1O (racemic)
Activity [2]: Active
IC50 ([22]; Homo sapiens, HuTu80, 72 h): 2550 nM
